Reference: ChEMBL document CHEMBL3774373, “Activity and Predicted Nephrotoxicity of Synthetic Antibiotics Based on Polymyxin B” (J Med Chem, 2016)
Values after ≈ are worked out from the molar mass of the structure shown. Numbered stars: 1 amine (or outer) side, 2 acyl side, 3 side chain; on linkers, the order of the positions; unused ones are H or OH. Bridge positions count the residues as written; N and C are the ends. Square brackets hold non-standard residues; d marks the D form. Peptide text beside a SMILES is read from it. * marks the point of attachment. Benzoyl(4-OPh) = O=C(c1ccc(Oc2ccccc2)cc1)*; Benzoyl(4-Ph) = O=C(c1ccc(-c2ccccc2)cc1)*; NH(2-ClPh) = Clc1ccccc1N*; dDab = NCC[C@@H](N)C(=O)O; Octanoyl = CCCCCCCC(=O)*; Dab = NCC[C@H](N)C(=O)O; CO = O=C([*:1])[*:2]

Assays:
Acinetobacter baumannii [1] = test: Antibacterial activity against Acinetobacter baumannii ATCC 19606 after 18 hrs by 2 fold serial dilution method; type: functional; conditions: ATCC 19606, 18 h
Method in brief: (§1)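 Overnight cultures in nutrient or Mueller Hinton broth at 37 °C with shaking, diluted 50-fold into fresh MHB and grown 1.5–3 h to mid-log. Inoculum 5×10^5 CFU/mL in 2-fold serial dilutions, final range 32 to 0.015 μg/mL. MIC read visually after 18 h at 37 °C as the lowest concentration with no visible growth.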

Staphylococcus aureus [2] = test: microbe, parasite or virus in culture; conditions: ATCC 25923, 18 h
[3] = Cytotoxicity against human HepG2 cells after 24 hrs by resazurin assay; type: cell-based; conditions: HepG2 cells
Klebsiella pneumoniae [4] = test: Antibacterial activity against multidrug resistant Klebsiella pneumoniae ATCC 700603 after 18 hrs by 2 fold serial dilution method; type: functional; conditions: Klebsiella pneumoniae, 700603, 18 h
Method in brief: (§2)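 Overnight cultures at 37 °C in nutrient or Mueller Hinton broth with shaking were diluted 50-fold in MHB and grown 1.5–3 h to mid-log phase. The inoculum was 5×10^5 CFU/mL in MHB. Compounds were 2-fold serially diluted, final 32 to 0.015 μg/mL. After 18 h at 37 °C, the MIC was read visually as the lowest concentration with no visible growth.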

[5] = Cytotoxicity against HK2 cells assessed as LDH release by Western blot analysis; type: cell-based, HK-2; conditions: human, primary human renal proximal tubule epithelial cells; read-out: CC50
Pseudomonas aeruginosa [6] = test: Antibacterial activity against clinical isolate polymyxin resistant Pseudomonas aeruginosa PA9704 after 18 hrs by 2 fold serial dilution method; type: functional; conditions: PA9704, 18 h
Method in brief: (§3)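 Polymyxin-resistant clinical isolates were grown overnight at 37 °C in NB or MHB with shaking, diluted 50-fold in MHB and grown 1.5–3 h to mid-log phase. The inoculum was 5×10^5 CFU/mL. Compounds were 2-fold broth serial dilutions, final 32 to 0.015 μg/mL; the polymyxin controls ran 128–0.06 μg/mL. The MIC was the lowest concentration with no visible growth after 18 h at 37 °C.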

Klebsiella pneumoniae [7] = test: Antibacterial activity against clinical isolate carbapenem and polymyxin resistant Klebsiella pneumoniae Koprana 100650661:1 after 18 hrs by 2 fold serial dilution method; type: functional; conditions: Koprana 100650661:1, 18 h; method in brief: as §3
Klebsiella pneumoniae [8] = test: Antibacterial activity against Klebsiella pneumoniae ATCC BAA-2146 expressing NDM-1 after 18 hrs by 2 fold serial dilution method; type: functional; conditions: ATCC BAA-2146, 18 h; method in brief: as §2
[9] = Cytotoxicity against HEK293 cells after 24 hrs by resazurin assay; type: cell-based; conditions: human, HEK293 cells
Klebsiella pneumoniae [10] = test: Antibacterial activity against Klebsiella pneumoniae ATCC 13883 after 18 hrs by 2 fold serial dilution method; type: functional; conditions: ATCC 13883, 18 h; method in brief: as §1
Klebsiella pneumoniae [11] = test: Antibacterial activity against clinical isolate carbapenem and polymyxin resistant Klebsiella pneumoniae 138-16357-20362 after 18 hrs by 2 fold serial dilution method; type: functional; conditions: 138-16357-20362, 18 h; method in brief: as §3
Pseudomonas aeruginosa [12] = test: Antibacterial activity against clinical isolate polymyxin resistant Pseudomonas aeruginosa FADDI-PA070 after 18 hrs by 2 fold serial dilution method; type: functional; conditions: FADDI-PA070, 18 h; method in brief: as §3
Acinetobacter baumannii [13] = test: Antibacterial activity against clinical isolate carbapenem and polymyxin resistant Acinetobacter baumannii Ptyela 100734512:2 after 18 hrs by 2 fold serial dilution method; type: functional; conditions: Ptyela 100734512:2, 18 h; method in brief: as §3
Escherichia coli [14] = test: Antibacterial activity against Escherichia coli ATCC 25922 after 18 hrs by 2 fold serial dilution method; type: functional; conditions: ATCC 25922, 18 h; method in brief: as §1
[15] = Cytotoxicity against HK2 cells assessed as GGT release by Western blot analysis; type: cell-based, HK-2; conditions: human, primary human renal proximal tubule epithelial cells; read-out: CC50
Pseudomonas aeruginosa [16] = test: Antibacterial activity against Pseudomonas aeruginosa ATCC 27853 after 18 hrs by 2 fold serial dilution method; type: functional; conditions: ATCC 27853, 18 h; method in brief: as §1
Escherichia coli [17] = test: Antibacterial activity against Escherichia coli IFO12734; type: functional
Pseudomonas aeruginosa [18] = test: Antibacterial activity against Pseudomonas aeruginosa IFO3080; type: functional
[19] = Cytotoxicity against HK2 cells assessed as LDH release by Western blot analysis; conditions: human, hk-2
[20] = Cytotoxicity against primary human proximal tubule cells assessed as GGT release at 100 ug/mL by Western blot analysis
Staphylococcus aureus [21] = test: Antibacterial activity against Staphylococcus aureus; type: functional
Pseudomonas aeruginosa [22] = test: Antibacterial activity against Pseudomonas aeruginosa; type: functional
Escherichia coli [23] = test: Antibacterial activity against Escherichia coli; type: functional

SMILES	MIC (Acinetobacter baumannii [1]) [µg/mL]	MIC (Staphylococcus aureus [2]) [µg/mL]	CC50 at 24 h [3] [µM]	MIC (Klebsiella pneumoniae [4]) [µg/mL]	CC50 [5] [µg/mL]	MIC (Pseudomonas aeruginosa [6]) [µg/mL]	MIC (Klebsiella pneumoniae [7]) [µg/mL]	MIC (Klebsiella pneumoniae [8]) [µg/mL]	CC50 at 24 h [9] [µM]	MIC (Klebsiella pneumoniae [10]) [µg/mL]	MIC (Klebsiella pneumoniae [11]) [µg/mL]	MIC (Pseudomonas aeruginosa [12]) [µg/mL]	MIC (Acinetobacter baumannii [13]) [µg/mL]	MIC (Escherichia coli [14]) [µg/mL]	CC50 [15] [µg/mL]	MIC (Pseudomonas aeruginosa [16]) [µg/mL]	other results
CCCCCCCC(=O)N[C@@H](CCN)C(=O)N[C@H](C(=O)NCC(=O)N[C@H]1CCNC(=O)[C@H]([C@@H](C)O)NC(=O)[C@H](CCN)NC(=O)[C@H](CCN)NC(=O)[C@H](CC(C)C)NC(=O)[C@@H](Cc2ccccc2)NC(=O)[C@H](CCN)NC1=O)[C@@H](C)O (Octanoyl-[Dab]TG[Dab][Dab][dF]L[Dab][Dab]T; lactam 4-C)	1 (≈ 0.872 µM)	> 64	> 300	1 (≈ 0.872 µM)	122 (≈ 106 µM)	> 32	> 32	0.5 (≈ 0.436 µM)	> 300	0.5 (≈ 0.436 µM)	> 32	> 32	> 32	0.5 (≈ 0.436 µM)	> 128	2 (≈ 1.74 µM)	–
CCCCCCCC(=O)N[C@@H](CCN)C(=O)N[C@H](C(=O)N[C@@H](CCN)C(=O)N[C@H]1CCNC(=O)[C@H]([C@@H](C)O)NC(=O)[C@H](CCN)NC(=O)[C@H](CCN)NC(=O)[C@H](CC(C)C)NC(=O)[C@@H](Cc2ccccc2)NC(=O)[C@H](CCN)NC1=O)[C@@H](C)O (Octanoyl-[Dab]T[Dab][Dab][Dab][dF]L[Dab][Dab]T; lactam 4-C)	0.5 (≈ 0.42 µM)	> 128	> 300	1 (≈ 0.841 µM)	–	> 128	> 128	0.5 (≈ 0.42 µM)	–	2 (≈ 1.68 µM)	> 128	> 32	> 64	0.5 (≈ 0.42 µM)	–	1 (≈ 0.841 µM)	MIC (Escherichia coli [17]): 0.5 µM (≈ 0.595 µg/mL); MIC (Pseudomonas aeruginosa [18]): 1 µM (≈ 1.19 µg/mL)
CCCCCCCC(=O)N[C@@H](CCN)C(=O)N[C@H](C(=O)N[C@H](CO)C(=O)N[C@H]1CCNC(=O)[C@H]([C@@H](C)O)NC(=O)[C@H](CCN)NC(=O)[C@H](CCN)NC(=O)[C@H](CC(C)C)NC(=O)[C@@H](Cc2ccccc2)NC(=O)[C@H](CCN)NC1=O)[C@@H](C)O (Octanoyl-[Dab]T[dS][Dab][Dab][dF]L[Dab][Dab]T; lactam 4-C)	1 (≈ 0.85 µM)	> 32	> 300	2 (≈ 1.7 µM)	–	> 32	> 32	16 (≈ 13.6 µM)	–	0.5 (≈ 0.425 µM)	> 32	> 32	> 32	4 (≈ 3.4 µM)	–	2 (≈ 1.7 µM)	–
CCCCCCCC(=O)N[C@H](CCN)C(=O)N[C@H](C(=O)NCC(=O)N[C@H]1CCNC(=O)[C@H]([C@@H](C)O)NC(=O)[C@H](CCN)NC(=O)[C@H](CCN)NC(=O)[C@H](CC(C)C)NC(=O)[C@@H](Cc2ccccc2)NC(=O)[C@H](CCN)NC1=O)[C@@H](C)O (Octanoyl-[dDab]TG[Dab][Dab][dF]L[Dab][Dab]T; lactam 4-C)	> 64	> 64	> 300	8 (≈ 6.98 µM)	–	> 32	> 32	32 (≈ 27.9 µM)	–	> 32	> 32	> 32	> 32	> 32	–	16 (≈ 14 µM)	–
CC(C)C[C@@H]1NC(=O)[C@@H](Cc2ccccc2)NC(=O)[C@H](CCN)NC(=O)[C@@H](NC(=O)[C@H](CCN)NC(=O)[C@@H](NC(=O)[C@H](CCN)NC(=O)c2ccc(Oc3ccccc3)cc2)[C@@H](C)O)CCNC(=O)[C@H]([C@@H](C)O)NC(=O)[C@H](CCN)NC(=O)[C@H](CCN)NC1=O ({Benzoyl(4-OPh)}-[Dab]T[Dab][Dab][Dab][dF]L[Dab][Dab]T; lactam 4-C)	0.5 (≈ 0.397 µM)	> 32	287	0.5 (≈ 0.397 µM)	> 128	32 (≈ 25.4 µM)	> 32	0.5 (≈ 0.397 µM)	296	0.5 (≈ 0.397 µM)	> 32	8 (≈ 6.35 µM)	16 (≈ 12.7 µM)	0.5 (≈ 0.397 µM)	> 128	1 (≈ 0.794 µM)	Activity [19]: Non-toxic; Activity [20]: Non-toxic
CC(C)C[C@@H]1NC(=O)[C@@H](Cc2ccccc2)NC(=O)[C@H](CCN)NC(=O)[C@@H](NC(=O)[C@H](CCN)NC(=O)[C@@H](NC(=O)[C@H](CCN)NC(=O)c2ccc(-c3ccccc3)cc2)[C@@H](C)O)CCNC(=O)[C@H]([C@@H](C)O)NC(=O)[C@H](CCN)NC(=O)[C@H](CCN)NC1=O ({Benzoyl(4-Ph)}-[Dab]T[Dab][Dab][Dab][dF]L[Dab][Dab]T; lactam 4-C)	0.5 (≈ 0.402 µM)	> 32	298	1 (≈ 0.804 µM)	> 128	> 32	> 32	0.5 (≈ 0.402 µM)	297	0.5 (≈ 0.402 µM)	> 32	8 (≈ 6.43 µM)	8 (≈ 6.43 µM)	0.5 (≈ 0.402 µM)	> 128	1 (≈ 0.804 µM)	Activity [19]: Non-toxic; Activity [20]: Non-toxic
CC(C)C[C@@H]1NC(=O)[C@@H](Cc2ccccc2)NC(=O)[C@H](CCN)NC(=O)[C@@H](NC(=O)[C@@H](CCN)NC(=O)[C@@H](NC(=O)[C@H](CCN)NC(=O)Nc2ccccc2Cl)[C@@H](C)O)CCNC(=O)[C@H]([C@@H](C)O)NC(=O)[C@H](CCN)NC(=O)[C@H](CCN)NC1=O ({NH(2-ClPh)-CO}-[Dab]T[dDab][Dab][Dab][dF]L[Dab][Dab]T; lactam 4-C)	2 (≈ 1.64 µM)	> 32	> 300	0.5 (≈ 0.411 µM)	–	> 32	> 32	1 (≈ 0.822 µM)	–	0.5 (≈ 0.411 µM)	> 32	16 (≈ 13.1 µM)	> 32	1 (≈ 0.822 µM)	–	0.5 (≈ 0.411 µM)	–
CC(C)C[C@@H]1NC(=O)[C@@H](Cc2ccccc2)NC(=O)[C@H](CCN)NC(=O)[C@@H](NC(=O)[C@@H](CO)NC(=O)[C@@H](NC(=O)[C@H](CCN)NC(=O)Nc2ccccc2Cl)[C@@H](C)O)CCNC(=O)[C@H]([C@@H](C)O)NC(=O)[C@H](CCN)NC(=O)[C@H](CCN)NC1=O ({NH(2-ClPh)-CO}-[Dab]T[dS][Dab][Dab][dF]L[Dab][Dab]T; lactam 4-C)	> 32	> 32	> 300	16 (≈ 13.3 µM)	–	> 32	> 32	> 32	–	32 (≈ 26.6 µM)	> 32	> 32	> 32	32 (≈ 26.6 µM)	–	8 (≈ 6.65 µM)	–
CCCCCCCC(=O)N[C@H](C(=O)N[C@@H](CCN)C(=O)N[C@H]1CCNC(=O)[C@H]([C@@H](C)O)NC(=O)[C@H](CCN)NC(=O)[C@H](CCN)NC(=O)[C@H](CC(C)C)NC(=O)[C@@H](Cc2ccccc2)NC(=O)[C@H](CCN)NC1=O)[C@@H](C)O [Octanoyl Polymixin B nonapeptide] (Octanoyl-T[Dab][Dab][Dab][dF]L[Dab][Dab]T; lactam 3-C)	2 (≈ 1.84 µM)	> 32	> 300	2 (≈ 1.84 µM)	–	> 32	> 32	2 (≈ 1.84 µM)	–	1 (≈ 0.918 µM)	> 32	> 32	> 32	1 (≈ 0.918 µM)	–	0.5 (≈ 0.459 µM)	MIC (Staphylococcus aureus [21]): > 16 µg/mL; MIC (Pseudomonas aeruginosa [22]): 4 µg/mL (≈ 3.67 µM); MIC (Escherichia coli [23]): 0.03 µg/mL (≈ 0.0275 µM)
